Compound activity from PubChem BioAssay.
ABCB1 block = ABCB1 efflux pump inhibitors, primary screen, cell-based, multiplex, flow cytometry, ABCG2 counter-screen; CCRF-Adr cells, JC-1 efflux; inhibition, % at 6.6 µM; actives 0.067% (n = 190,000); AID 1326, 2008; in the data active means inhibition above about 40%;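 further: higher value means more JC-1 retained so stronger ABCB1 efflux block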
Target sequence (P08183 whole entry, looked up): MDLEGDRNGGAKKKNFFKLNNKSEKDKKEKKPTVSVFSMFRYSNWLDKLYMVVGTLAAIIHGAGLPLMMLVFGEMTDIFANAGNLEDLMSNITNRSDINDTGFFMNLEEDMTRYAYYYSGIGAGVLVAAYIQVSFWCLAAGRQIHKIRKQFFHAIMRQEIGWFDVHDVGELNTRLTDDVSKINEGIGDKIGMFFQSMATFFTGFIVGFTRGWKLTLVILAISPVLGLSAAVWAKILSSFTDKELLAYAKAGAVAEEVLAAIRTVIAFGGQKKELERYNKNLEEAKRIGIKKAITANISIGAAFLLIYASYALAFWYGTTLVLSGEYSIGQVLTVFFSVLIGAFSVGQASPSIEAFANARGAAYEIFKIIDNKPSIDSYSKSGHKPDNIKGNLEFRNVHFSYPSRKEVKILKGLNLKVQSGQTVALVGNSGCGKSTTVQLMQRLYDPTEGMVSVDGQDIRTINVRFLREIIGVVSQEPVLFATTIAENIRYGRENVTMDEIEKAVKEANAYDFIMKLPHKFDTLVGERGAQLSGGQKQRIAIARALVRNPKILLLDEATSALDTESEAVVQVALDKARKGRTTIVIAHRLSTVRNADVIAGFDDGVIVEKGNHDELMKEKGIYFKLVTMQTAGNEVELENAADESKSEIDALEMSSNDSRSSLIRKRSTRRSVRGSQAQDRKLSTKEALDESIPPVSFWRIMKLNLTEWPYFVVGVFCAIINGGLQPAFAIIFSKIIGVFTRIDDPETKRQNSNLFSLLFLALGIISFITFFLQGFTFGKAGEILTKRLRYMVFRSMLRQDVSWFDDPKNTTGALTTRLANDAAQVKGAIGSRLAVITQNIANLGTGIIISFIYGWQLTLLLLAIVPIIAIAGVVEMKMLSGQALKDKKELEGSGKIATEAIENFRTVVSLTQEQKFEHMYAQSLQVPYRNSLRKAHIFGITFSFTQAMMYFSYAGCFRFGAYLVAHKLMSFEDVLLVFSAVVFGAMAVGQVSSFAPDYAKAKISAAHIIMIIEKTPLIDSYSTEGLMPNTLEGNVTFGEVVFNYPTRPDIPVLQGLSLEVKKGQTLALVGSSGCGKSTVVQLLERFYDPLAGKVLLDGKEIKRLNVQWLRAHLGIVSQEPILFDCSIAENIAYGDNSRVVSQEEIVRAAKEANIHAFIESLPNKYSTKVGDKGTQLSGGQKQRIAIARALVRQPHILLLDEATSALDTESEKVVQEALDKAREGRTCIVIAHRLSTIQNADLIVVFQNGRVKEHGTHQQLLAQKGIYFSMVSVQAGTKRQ
PMI act hi M6P = human PMI activators, high substrate, primary screen, biochemical, fluorescence intensity, near-saturating mannose 6-phosphate; coupled PMI enzyme assay, resazurin fluorescence, 20 min; hits give high values; 1 = untreated enzyme, 0 = substrate-free blank; activation factor at 20 µM; AID 1216, 2008; actives 0.34% (n = 190,000); Mannose-6-phosphate isomerase (Homo sapiens), P34949;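 active means activation factor of 2 or more at 20 µM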
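assay system = human phosphomannose isomerase with PGI, G6PDH, diaphorase coupling enzymes | quantity = 15 ng/mL PMI | incubation = enzyme reaction with compound 20 min at room temperature | medium = HEPES pH 7.4 buffer with MgCl2 and Tween-20 | compound dosing = one concentration, 20 µM, in 1% DMSO | measured by = Diaphorase-driven resazurin-to-resorufin fluorescence, excitation 544, emission 590 nm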
ABCG2 block = ABCG2 efflux pump inhibitors, primary screen, multiplex with ABCB1, IgMXP3 cells, flow cytometry | Broad substrate specificity ATP-binding cassette transporter ABCG2 (Homo sapiens), Q9UNQ0 | JC-1 efflux | inhibition, % at 6.6 µM | actives 0.1% (n = 190,000) | AID 1325, 2008;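 active means inhibition above 80%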
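Assay system – ABCG2 IgMXP3 and barcoded ABCB1 CCRF-Adr cell mix · Input – 3 million cells/mL in well · Reagent – JC-1 fluorescent substrate · Compound – single test compound dose, 6.6 µM final · Timing – 10 min exposure at 25 °C with rotation, no wash · Detection – flow cytometry of retained JC-1 fluorescence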
ROMK primary = ROMK potassium channel modulators, primary screen, cell-based, thallium flux, MLSMR library; B-score at 10 µM; Tet-inducible ROMK, thallium flux fluorescence; actives lie on both sides; AID 1918, 2009; actives 2% (n = 130,000);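 active means signal ratio slope over the read window, or its plate-corrected B-score, at least 3 SD from the plate mean, either direction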;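 further: B-score of the F/F0 ratio slope over 7 to 12 s after thallium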
PMI activator = activators of human PMI, primary screen, biochemical, fluorescence intensity, near-Km mannose 6-phosphate; purified human PMI, coupled resazurin fluorescence, 20 min; hits give high values; 1 = vehicle control, 0 substrate-free wells; activation factor at 20 µM; Mannose-6-phosphate isomerase (Homo sapiens), P34949; actives 0.005% (n = 190,000);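 active means activation factor of 2 or more at 20 µM, relative to plate controls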
KCC2 mod = KCC2 cotransporter modulators, thallium flux, primary screen, cell-based, HEK293 KCC2, FluoZin-2 fluorescence, MLSMR. actives 2.2% (n = 190,000). B-score of Tl+ flux slope (higher = more flux/activation; lower = inhibition) at 10 µM. Solute carrier family 12 member 5 (Homo sapiens), Q9H2X9. KCC2 cells, thallium flux FluoZin-2 fluorescence;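 active means thallium flux slope and its plate-corrected score both differing from the plate sample mean at a set confidence after two filtering rounds, in either direction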;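 further: slope of fluorescence scaled to starting intensity during 10 to 20 s after thallium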
KCC2 secondary = KCC2 modulators in sodium-free buffer, confirmation, cell-based, HEK293 KCC2, thallium flux, secondary assay; AID 1713, 2009; normalised thallium flux (F/F0 slope) at 10 µM; FluoZin2 fluorescence; hits give high values; actives 15% (n = 3,700); shares compounds with KCC2 mod;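 active means thallium flux slope above the same plate's solvent-only control mean plus 3 SD; inconclusive means the two replicate wells disagree; inactive means no significant difference from solvent-only control wells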
KCC2 bumet counter = thallium flux persisting under bumetanide in KCC2 cells, confirmation, counter-screen for KCC2 modulator project, cell-based, HEK293 KCC2, FluoZin2, secondary assay 3; normalized thallium flux at 10 µM; shares compounds with KCC2 mod; actives 49% (n = 3,700); HEK293-KCC2 + bumetanide/ouabain; hits give high values;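 active means thallium entry rate above the same plate's blocked-transporter control wells by more than 3 SD; inconclusive means the two repeat wells disagree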;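 further: raw slope of fluorescence over initial fluorescence between 10 and 20 s after thallium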
KCC2 secondary2 = KCC2 modulators without ouabain present, confirmation, cell-based, HEK293 KCC2, thallium flux, FluoZin2, secondary assay 2 | shares compounds with KCC2 mod | actives 23% (n = 3,700) | thallium flux FluoZin2 fluorescence; actives lie on both sides; F/F0 rise rate, 10–20 s post-thallium | normalized thallium flux at 10 µM | AID 1715, 2009;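 active means thallium flux slope more than 3 SD above or below the plate's solvent-only control mean, mostly below; inconclusive means the two repeat wells disagreed; inactive means no significant shift from solvent-only controls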
HEK counter1 = thallium flux modulation in parental HEK cells, confirmation, counter-screen for KCC2 modulator project, cell-based, counterscreen 1. shares compounds with KCC2 mod. AID 1716, 2009. actives 46% (n = 3,700). HEK293 parental cells, thallium flux FluoZin2, ouabain; baseline-ratio fluorescence slope, 10–20 s after thallium. thallium flux rate (normalised fluorescence) at 10 µM;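 active means thallium flux rate significantly above the same plate's solvent-only control wells, beyond their mean plus 3 SD; inconclusive means the two replicate wells gave conflicting results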
KCC2 ouabain = KCC2 inhibitors and activators, ouabain retest, confirmation, HEK-KCC2 cells. raw Tl+ flux slope (below DMSO = inhibition, above = activation) at 10 µM. AID 1717, 2009. shares compounds with KCC2 mod. actives 48% (n = 3,700). HEK293-KCC2, thallium flux FluoZin2 fluorescence; bidirectional: low = inhibitor, high = activator;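 active means thallium flux slope beyond 3 SD from same-plate DMSO control mean in most replicates, usually higher, sometimes lower; inconclusive means repeat tests gave conflicting results; inactive means no significant difference from controls in most replicates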;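 further: slope of initial-normalized fluorescence between seconds 10 and 20 after thallium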
HEK counter2 = native HEK Tl+ uptake effects, second counter-screen – HEK cells, counterscreen 2, counter-screen for KCC2 modulator project, confirmation. AID 1718, 2009. shares compounds with KCC2 mod. actives 33% (n = 3,700). thallium flux slope at 10 µM. HEK293 parental, thallium flux FluoZin-2 fluorescence slope;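 active means thallium flux slope above the same plate's solvent-control mean plus 3 SD in both duplicate wells; inconclusive means duplicate wells that disagreed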;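 further: run without ouabain in cells lacking the KCC2 cotransporter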
Of the large screens only hits and unclear results are named; the others gave an inactive call (follow-up assays come after a bar, where shown). Compounds with a hit are over-represented: about 3.3% of the library has one in this group of screens.

CC1(C)CC(=O)c2cnc(NC(=O)c3ccco3)nc2C1	none (no result: ROMK primary)
Cc1ccc(-c2ccc(CCC(=O)O)n2C(C)C)cc1	KCC2 mod -4.4 (no result: ROMK primary) | KCC2 secondary inactive | KCC2 bumet counter inactive | KCC2 secondary2 inactive | HEK counter1 inactive | KCC2 ouabain inactive | HEK counter2 inactive
COC(=O)N/N=C/c1c(C)cc(C)cc1C	KCC2 mod -5.3 | KCC2 secondary inactive | KCC2 bumet counter inactive | KCC2 secondary2 inactive | HEK counter1 inactive | KCC2 ouabain inactive | HEK counter2 inactive
O=C(Nc1nnc(-c2ccco2)o1)c1cccc(Cl)c1	KCC2 mod 23.5 | KCC2 secondary 0.0193 | KCC2 bumet counter 0.0628 | KCC2 secondary2 inactive | HEK counter1 0.034 | KCC2 ouabain 0.0488 | HEK counter2 0.0146
COc1ccc(C2NC(=O)NC(O)(C(F)(F)F)C2C(=O)c2ccc(C)cc2)cc1 (centres undefined)	none (no result: ROMK primary)
COc1ccc(OCc2nnc(SCc3ccc(C(=O)O)cc3)o2)cc1	none
Cc1ccc(C(=O)CSc2nnc(COc3cccc4cccnc34)o2)cc1	KCC2 mod -4.04 | KCC2 secondary inconclusive | KCC2 bumet counter inconclusive | KCC2 secondary2 inconclusive | HEK counter1 inactive | KCC2 ouabain inactive | HEK counter2 inactive
CCOC(=O)c1ccccc1NC1CC(=O)N(c2ccccc2C)C1=O (centres undefined)	none
O=[N+]([O-])c1ccc(O)c(C=Nc2ccc3nc(-c4ccccc4)[nH]c3c2)c1	none
Cc1cc(C)n2c(Br)c(CSc3nc4ccccc4s3)nc2n1	KCC2 mod -3.7 | KCC2 secondary inactive | KCC2 bumet counter inactive | KCC2 secondary2 0.027 | HEK counter1 0.0061 | KCC2 ouabain 0.016 | HEK counter2 inactive
O=C(NC(=S)Nc1cnc2ccccc2c1)c1ccccc1	KCC2 mod 21 | KCC2 secondary inconclusive | KCC2 bumet counter 0.041 | KCC2 secondary2 inactive | HEK counter1 0.012 | KCC2 ouabain 0.022 | HEK counter2 0.015
CC1CCCC/C1=N\NC(=S)Nc1cccnc1 (centres undefined)	none
Brc1cccc(-c2cnc3n2CCCCC3)c1	none (no result: KCC2 mod) | KCC2 secondary inactive | KCC2 bumet counter inactive | KCC2 secondary2 inactive | HEK counter1 inactive | KCC2 ouabain inactive | HEK counter2 inactive
CCCCC(=O)NS(=O)(=O)c1ccc(NS(C)(=O)=O)cc1	none
Cc1cccc(-n2cnc3cc([N+](=O)[O-])ccc32)c1	none
O=C(C1CCC(CNc2nc(=S)[nH]c3ccccc23)CC1)N1CCN(c2ccc(F)cc2)CC1 (centres undefined)	KCC2 mod -7.5 | KCC2 secondary inactive | KCC2 bumet counter inactive | KCC2 secondary2 0.022 | HEK counter1 0.006 | KCC2 ouabain 0.01 | HEK counter2 inactive
O=C(N/N=C/c1ccncc1)c1ccccc1	none (no result: ROMK primary)
CN(C)NC(=S)NC(=O)C12CC3CC(CC(C3)C1)C2	none
O=C(O)c1ccc(CSc2nnc(COc3ccc(Cl)cc3Cl)o2)cc1	KCC2 mod -3.11 (no result: ROMK primary) | KCC2 secondary inactive | KCC2 bumet counter inconclusive | KCC2 secondary2 inactive | HEK counter1 inactive | KCC2 ouabain inactive | HEK counter2 inactive
O=C(/C=C/NNC(=O)c1ccc(Cl)cc1)c1ccccc1	none
O=C(NCc1cccnc1)c1ccc(COc2ccccc2Br)o1	KCC2 mod -4.68 (no result: ROMK primary) | KCC2 secondary inactive | KCC2 bumet counter inactive | KCC2 secondary2 0.0292 | HEK counter1 inactive | KCC2 ouabain 0.0145 | HEK counter2 inactive
CCc1nn2c(=O)cc(CSc3nc4sc5c(c4c(=O)n3C)CCCC5)nc2s1	none (no result: ABCB1 block, PMI act hi M6P, ABCG2 block, ROMK primary, PMI activator)
Cn1cc(SCC(=O)N2CCN(c3ccccc3)CC2)c2ccccc21	KCC2 mod -5.2 (no result: ROMK primary) | KCC2 secondary inactive | KCC2 bumet counter inactive | KCC2 secondary2 0.023 | HEK counter1 inactive | KCC2 ouabain 0.014 | HEK counter2 inactive
O=C(Cn1cnc2c(nnn2-c2ccccc2)c1=O)NCc1ccco1	none (no result: ROMK primary)
COc1ccc(C)cc1NC(=O)C1COc2ccccc2O1 (centres undefined)	none
